Test results as given in paper PMC8048584 (Chemmedchem, 2021).

Target: human DDR1 (Homo sapiens, UniProt Q08345)
Test: Off-chip Mobility Shift Assay
Format: biochemical
How it was run: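 Carried out by a contract kinase profiling service, with details in the Supporting Information. IC50 (50 % inhibition) was read from semi-logarithmic dose-response plots of the test compound. Each value is the mean of duplicate samples.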

Chain of human DDR1 (Q08345 19-913): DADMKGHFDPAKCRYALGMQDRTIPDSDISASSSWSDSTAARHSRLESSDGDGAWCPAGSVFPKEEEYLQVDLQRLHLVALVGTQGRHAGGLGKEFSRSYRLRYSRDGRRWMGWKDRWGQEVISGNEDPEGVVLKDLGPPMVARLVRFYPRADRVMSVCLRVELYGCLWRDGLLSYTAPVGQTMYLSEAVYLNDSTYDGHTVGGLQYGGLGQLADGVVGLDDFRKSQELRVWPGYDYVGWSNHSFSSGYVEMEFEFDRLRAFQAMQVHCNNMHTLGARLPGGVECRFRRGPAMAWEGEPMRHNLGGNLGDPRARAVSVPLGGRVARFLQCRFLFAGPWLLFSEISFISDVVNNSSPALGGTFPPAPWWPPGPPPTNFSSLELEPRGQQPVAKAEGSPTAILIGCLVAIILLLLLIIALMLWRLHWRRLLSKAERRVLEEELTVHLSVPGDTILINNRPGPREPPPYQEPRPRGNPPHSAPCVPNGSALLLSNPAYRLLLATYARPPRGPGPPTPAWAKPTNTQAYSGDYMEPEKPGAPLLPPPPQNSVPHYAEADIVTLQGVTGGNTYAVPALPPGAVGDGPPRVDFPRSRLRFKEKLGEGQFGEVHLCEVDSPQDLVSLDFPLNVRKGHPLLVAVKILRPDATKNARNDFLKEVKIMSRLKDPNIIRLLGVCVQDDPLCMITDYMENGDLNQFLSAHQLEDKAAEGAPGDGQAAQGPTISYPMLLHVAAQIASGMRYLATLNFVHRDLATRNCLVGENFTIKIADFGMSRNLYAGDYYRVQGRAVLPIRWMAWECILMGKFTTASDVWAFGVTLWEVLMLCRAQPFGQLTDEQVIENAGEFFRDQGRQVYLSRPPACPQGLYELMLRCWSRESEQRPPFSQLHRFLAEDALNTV

With `O=C(Nc1ccc(Cl)c(COc2cccnc2)c1)c1cccc(C(F)(F)F)c1` [Compound 3, N‐(4‐chloro‐3‐((pyridin‐3‐yloxy)methyl)phenyl)‐3‐(trifluoromethyl)benzamide] the IC50 was 0.0925 µM.
